In ChEMBL document CHEMBL1158586, “Hypopigmentary action of dihydropyranocoumarin D2, a decursin derivative, as a MITF-degrading agent” (J Nat Prod, 2010):
Activity calls are given as the source filed them. The rule behind the calls is not given here.

What was measured:
Mel-Ab [1] = experiment: Cytotoxicity against mouse Mel-Ab cells at 1 to 100 uM after 24 hrs by crystal violet assay; assay type: functional, cell-based
Summary of the method: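 Mel-Ab (spontaneously immortalized mouse melanocytes; DMEM, 10% FBS, 100 nM TPA, 1 nM CT, 37 °C, 5% CO2) exposed 24 h to 1, 10, 50, 100 µM. Crystal violet staining (0.1% in 10% ethanol, 5 min, room temperature), four water rinses, dye extracted with 95% ethanol, absorbance read at 590 nm.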

Mel-Ab [2] = experiment: Inhibition of melanin synthesis in mouse Mel-Ab cells assessed as reduction in melanin synthesis at 1 to 100 uM after 4 hrs by phase-contrast microscopy; assay type: functional, cell-based; conditions: in the assay text read “4 days” for “4 hrs”
Summary of the method: (§1)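 Mel-Ab melanocytes in TPA/CT-supplemented DMEM given 1–100 µM for four days. Cells photographed under phase contrast. Pellets then dissolved in 1 N NaOH, 100 °C, 30 min, spun 16000g for 20 min, supernatant OD read at 400 nm. Mean ± SD of three replicate experiments, compared with untreated control.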

Mel-Ab [3] = experiment: Inhibition of melanin synthesis in mouse Mel-Ab cells assessed as in melanin content after 4 hrs by ELISA; assay type: functional, cell-based; conditions: in the assay text read “4 days” for “4 hrs”; summary of the method: as §1
Mel-Ab [4] = experiment: Induction of ERK activity in 24 hrs serum starved mouse Mel-Ab cells at 50 uM by Western blot analysis; assay type: cell-based
Summary of the method: (§2)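 Mel-Ab cells serum-starved 24 h, then given 50 µM for the indicated times up to 360 min. Whole-cell lysates run at 10 µg protein per lane by SDS-PAGE and blotted on PVDF. Probed with 1:1000 antibodies to phospho-ERK, phospho-Akt, MITF and tyrosinase; actin served as loading control.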

[5] = molecular target: T1, Microphthalmia-associated transcription factor (Mus musculus) (UniProt Q08874); experiment: Down regulation of MITF activity in 24 hrs serum starved mouse Mel-Ab cells at 50 uM measured after 60 to 360 mins by Western blot analysis; assay type: cell-based; summary of the method: as §2
T1 sequence (whole entry): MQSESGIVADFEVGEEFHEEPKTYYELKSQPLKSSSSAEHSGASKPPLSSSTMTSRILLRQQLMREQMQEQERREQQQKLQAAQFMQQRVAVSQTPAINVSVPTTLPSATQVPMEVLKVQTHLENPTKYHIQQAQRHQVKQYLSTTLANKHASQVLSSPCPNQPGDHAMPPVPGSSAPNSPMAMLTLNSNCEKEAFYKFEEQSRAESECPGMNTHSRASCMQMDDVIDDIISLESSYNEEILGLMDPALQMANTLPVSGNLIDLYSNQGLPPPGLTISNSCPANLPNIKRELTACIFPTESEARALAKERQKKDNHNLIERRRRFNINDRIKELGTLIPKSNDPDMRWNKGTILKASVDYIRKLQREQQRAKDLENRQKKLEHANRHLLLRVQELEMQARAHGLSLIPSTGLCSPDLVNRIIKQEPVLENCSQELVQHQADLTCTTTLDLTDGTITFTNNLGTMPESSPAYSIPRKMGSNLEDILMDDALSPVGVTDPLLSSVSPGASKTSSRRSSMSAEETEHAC

Mel-Ab [6] = experiment: Reduction of MITF level in 24 hrs serum starved mouse Mel-Ab cells at 50 uM measured after 24 to 72 mins by Western blot analysis; assay type: functional; conditions: in the assay text read “24 to 72 hrs” for “24 to 72 mins”
Summary of the method: (§3)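 Mel-Ab cells cultured 24–72 h with 50 µM. Whole-cell lysates (10 µg protein/lane) analysed by Western blot for MITF and tyrosinase, with actin as loading control.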

Mel-Ab [7] = experiment: Reduction of tyrosinase protein level in 24 hrs serum starved mouse Mel-Ab cells at 50 uM measured after 24 to 72 mins by Western blot analysis; assay type: functional; conditions: in the assay text read “24 to 72 hrs” for “24 to 72 mins”; summary of the method: as §3
[8] = Inhibition of melanin synthesis in mouse Mel-Ab cells assessed as reduction in melanin synthesis at 50 uM after 4 hrs by phase-contrast microscopy in presence of PD-98059 ERK pathway inhibitor; assay type: functional, cell-based; conditions: in the assay text read “4 days” for “4 hrs”
Summary of the method: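 Mel-Ab cells pretreated 1 h with 20 µM PD98059, then cultured four days with 50 µM compound. Phase-contrast photography, then melanin read as OD 400 nm after dissolving pellets in 1 N NaOH at 100 °C. Triplicate determinations, mean ± SD.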

Mel-Ab [9] = experiment: Reduction of MITF level in 24 hrs serum starved mouse Mel-Ab cells […] measured after 3 hrs followed by MG132 proteasome inhibitor for 1 hr by Western blot analysis; assay type: functional
Summary of the method: (§4)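 After serum starvation, Mel-Ab cells pretreated 1 h with 25 µg/mL cycloheximide, then 1 h with 25 µM MG132 and/or 100 µM chloroquine, then 3 h with 50 µM compound. MITF detected by Western blot of whole-cell lysates.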

Mel-Ab [10] = experiment: Reduction of MITF level in 24 hrs serum starved mouse Mel-Ab cells […] measured after 3 hrs followed by chloroquine lysosomal proteolysis inhibitor for 1 hr by Western blot analysis; assay type: functional; summary of the method: as §4
Mel-Ab [11] = experiment: Reduction of MITF level in 24 hrs serum starved mouse Mel-Ab cells at 25 ug/ml measured after 3 hrs followed by MG132/chloroquine for 1 hr by Western blot analysis; assay type: functional; conditions: 50 uM, in the assay text read “50 uM” for “25 ug/ml”; summary of the method: as §4
Mel-Ab [12] = experiment: Induction of ERK activity in 24 hrs serum starved mouse Mel-Ab cells at 50 uM by Western blot analysis in presence of PD-98059; assay type: cell-based
[13] = molecular target: T2, Tyrosinase (Mus musculus) (UniProt P11344); experiment: Inhibition of tyrosinase activity in mouse Mel-Ab cells assessed as inhibition of melanogenesis at 1 to 100 uM by ELISA
T2 sequence (whole entry): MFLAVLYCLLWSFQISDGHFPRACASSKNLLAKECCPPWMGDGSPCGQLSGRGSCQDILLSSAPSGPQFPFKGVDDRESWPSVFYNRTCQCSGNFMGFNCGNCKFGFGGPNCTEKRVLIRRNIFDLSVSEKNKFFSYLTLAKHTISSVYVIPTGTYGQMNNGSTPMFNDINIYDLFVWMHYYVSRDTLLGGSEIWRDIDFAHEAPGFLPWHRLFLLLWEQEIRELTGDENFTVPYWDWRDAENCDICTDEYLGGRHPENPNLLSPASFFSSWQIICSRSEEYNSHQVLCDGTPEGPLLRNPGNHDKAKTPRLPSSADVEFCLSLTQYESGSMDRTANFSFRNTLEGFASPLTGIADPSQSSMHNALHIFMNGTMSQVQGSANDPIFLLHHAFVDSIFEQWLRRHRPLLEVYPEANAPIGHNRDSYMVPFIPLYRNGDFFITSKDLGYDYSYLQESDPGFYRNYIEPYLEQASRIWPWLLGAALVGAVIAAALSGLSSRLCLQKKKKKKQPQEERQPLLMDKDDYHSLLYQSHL

Mel-Ab [14] = experiment: Reduction of MITF level in 24 hrs serum starved mouse Mel-Ab cells at 50 uM measured after 3 hrs by Western blot analysis in presence of PD-98059

- Activity [5]: Active
- Activity [13]: Active
Compound: CC1(C)Oc2cc3oc(=O)ccc3cc2C[C@@H]1OC(=O)/C=C/c1ccccc1
- Activity (Mel-Ab [1]): inactive
- Activity (Mel-Ab [2]): Active
- Activity (Mel-Ab [3]): Dose-dependent effect
- Activity (Mel-Ab [4]): Active
- Activity (Mel-Ab [6]): Active
- Activity (Mel-Ab [7]): Active
- Activity [8]: inactive
- Activity (Mel-Ab [9]): inactive
- Activity (Mel-Ab [10]): inactive
- Activity (Mel-Ab [11]): Active
- Activity (Mel-Ab [12]): inactive
- Activity (Mel-Ab [14]): inactive
